# Screening results: PubChem BioAssay, The Scripps Research Institute Molecular Screening Center
# GPR7 antag = antagonists of human GPR7 (neuropeptides B/W receptor 1); inhibition, % at 4.4 µM; GPR7-expressing cells, fluorescence antagonist assay; 290,000 tested, 1.1% active; AID 1861; in the data active = inhibition above about 16%, passing the limit was not always enough;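 note: cells stimulated with the agonist NPW; 0% = agonist with vehicle and 100% = vehicle without agonist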
# Target sequence (P48145 whole entry, looked up): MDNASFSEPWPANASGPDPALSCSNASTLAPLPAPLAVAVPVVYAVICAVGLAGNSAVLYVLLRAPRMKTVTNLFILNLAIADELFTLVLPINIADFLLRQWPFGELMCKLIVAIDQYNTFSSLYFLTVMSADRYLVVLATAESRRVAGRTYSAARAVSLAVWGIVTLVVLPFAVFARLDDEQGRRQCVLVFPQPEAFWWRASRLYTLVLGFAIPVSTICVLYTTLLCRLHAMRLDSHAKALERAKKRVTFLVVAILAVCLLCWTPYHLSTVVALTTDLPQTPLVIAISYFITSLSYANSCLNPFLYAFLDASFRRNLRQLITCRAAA
# OX1R antag-1 = human HCRTR1 antagonism | CHO/OX1R cells, Fluo-8 calcium fluorescence, orexin A | inhibition, % at 5 µM | 330,000 tested, 0.43% active | O43613;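 active = inhibition above its plate's threshold, mean inhibition of all tested compounds on the plate plus 3 SD, cut at about 37% in these data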;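 note: 0% = orexin A challenge wells and 100% = SB-334867-A antagonist wells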
# TAAR1 antag = antagonists of human TAAR1. Q96RJ0. CHO RD-HGA16 TAAR1, Fluo-8 calcium fluorescence, antagonist. inhibition, % at 3 µM. 360,000 tested, 1.5% active. AID 624466;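 active = inhibition above a per-plate cutoff, the mean inhibition of test compounds on that plate plus 3 SD, cut at about 49% in these data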;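 note: 0% = DMSO plus EC80 beta-PEA response and 100% = DMSO alone without agonist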
# Target sequence (Q96RJ0 whole entry, looked up): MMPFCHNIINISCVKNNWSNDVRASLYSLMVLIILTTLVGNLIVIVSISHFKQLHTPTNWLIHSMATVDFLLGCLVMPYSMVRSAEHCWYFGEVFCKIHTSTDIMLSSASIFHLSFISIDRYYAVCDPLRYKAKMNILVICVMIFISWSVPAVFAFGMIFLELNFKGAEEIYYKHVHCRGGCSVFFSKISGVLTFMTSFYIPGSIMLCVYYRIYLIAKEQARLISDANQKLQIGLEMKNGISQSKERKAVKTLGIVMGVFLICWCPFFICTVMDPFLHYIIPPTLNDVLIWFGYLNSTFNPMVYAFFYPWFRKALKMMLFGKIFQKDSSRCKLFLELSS
#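 Assay system: CHO-derived RD-HGA16 cells stably expressing human TAAR1 plus Gα16. Timing: 140 s kinetic read after compound, 140 s after agonist. Technique: kinetic Fluo-8 calcium fluorescence measurement. Measure: % inhibition of agonist calcium response.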
# CHO parental Ca = signal in parental CHO cells, OX1R antagonist counter-screen. parental CHO-K1, ATP-induced calcium, Fluo-8 fluorescence. inhibition, % at 5.6 µM. 330,000 tested, 0.63% active. AID 463079;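 active = inhibition above that plate's mean sample inhibition plus 3 SD, cut at about 26% in these data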;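 note: 0% = ATP-challenged DMSO wells and 100% = DMSO wells without ATP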
#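 Assay system – parental CHO cells · Reagent – ATP stimulus · Detection – intracellular calcium via Fluo-8 no-wash fluorescent dye · Evaluation – percent inhibition of ATP-evoked calcium rise, normalized to controls · Controls – ATP wells versus no-ATP DMSO wells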
# OX1R antag-2 = blocks the human orexin 1 receptor | O43613 | 330,000 tested, 1.8% active | inhibition, % at 6.6 µM | AID 485270 | OX1R-expressing cells, FRET antagonist read-out; in the data active = inhibition mostly above about 38%, no sharp cut-off; inactive = mostly below about 40%;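 note: 0% = agonist challenge alone and 100% = reference antagonist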
# TAAR1 agonist = agonists of human TAAR1. Q96RJ0. CHO RD-HGA16 TAAR1, Fluo-8 calcium fluorescence; vehicle wells 0%, saturating PEA agonist 100%. activation, % at 3 µM. 360,000 tested, 0.99% active;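 active = activation above the mean activation of all test compounds in the run plus 3 SD, cut at about 38% in these data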
#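 Test system: RD-HGA16 (CHO) cells co-expressing Gα16 and hTAAR1 | Doses: Single dose, 3 µM | Schedule: 17-24 h seeding, 75 min 37 °C dye, 30 min RT | Evaluation: % activation from peak over basal fluorescence ratio, DMSO-to-PEA scaled | Technique: Kinetic Fluo-8 calcium fluorescence | Benchmarks: Low control DMSO, high control PEA (EC100)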
# An asterisk follows results filed as active; / = no result given. An excerpt weighted towards active compounds, which were near 4.6% of everything screened.
SMILES,GPR7 antag,OX1R antag-1,TAAR1 antag,CHO parental Ca,OX1R antag-2,TAAR1 agonist
CCOC(=O)C1CCCN(C(=O)c2cnn3c(C(F)F)cc(-c4ccc(C)cc4)nc23)C1 (stereo not given),19*,-51,-12,-44,5,12
Cc1cccc(NS(=O)(=O)c2nnc(NC(=O)c3cccc(C)c3)s2)c1,4,17,13,1,63*,2
O=C(Nc1ccc2c(c1)OCO2)c1ccc2nc([C@@H]3O[C@H](CO)[C@H](O)[C@H](O)[C@H]3O)[nH]c2c1,/,/,-6,/,/,2
NC(=O)c1cc([N+](=O)[O-])ccc1NCC1CCCCC1,/,-21,-15,-19,-2,38*
Cc1cccc(C)c1N=C1C(=O)Nc2ccccc21,-8,-11,2,0,2,0
O=C(CSc1nc2ccccc2c(=O)[nH]1)Nc1ccc(C(=O)O)cc1,20*,4,-20,-3,7,1
COCCC1CCCCN1C(=O)c1cc(COc2ccc(-n3cncn3)cc2)on1 (stereo not given),14,22,10,53*,47,6
Clc1ccc(CSc2nncn2-c2ccc3c(c2)OCCO3)cc1,19*,-2,-22,-11,13,8
COc1ccc(O)c(C(=O)c2cc(C(=O)NCCc3ccccc3)c(=O)n(CCc3ccccc3)c2)c1,-12,-4,51*,-1,37,2
CSc1ncccc1C(=O)Nc1ccc(F)c(F)c1F,15*,-14,6,-7,5,7
O=c1ccc2cc3c([nH]c4ccc(Br)cc43)oc-2c1O,-1,7,11,-6,33,38*
CS(=O)(=O)c1ccc2nc(NC(=O)c3cccc(NS(=O)(=O)c4ccc(F)c(F)c4)c3)sc2c1,9,3,52*,-4,35,6
Cc1cn([C@H]2C[C@H](O)[C@@H](CNCc3ccccc3OCCCN3CCOCC3)O2)c(=O)[nH]c1=O,/,/,-21,/,/,3
NC(=O)c1sc2nc3c(c(-c4cccs4)c2c1N)CCCC3,-12,/,/,/,/,/
c1coc(CN(Cc2ccco2)c2ncnc3c2oc2ccccc23)c1,-12,31,/,36*,37,/
O=C(Nc1ccc(CN2CCS(=O)(=O)CC2)cc1)c1ccc(C(F)(F)F)cc1,-9,-4,-15,6,3,3
O/N=C(\c1ccc(Cl)cc1)c1cc2ccccc2o1,-1,-10,34,33*,13,-1
CN(C)CCCN1CC(=O)N2CCc3ccc(Br)cc3C2CC1=O (stereo not given),/,/,-20,/,/,1
Cc1ccc(CNC(=O)CCCn2c(=O)c3ccccc3n(CC(=O)NC3CCCC3)c2=O)cc1,-3,-34,6,-3,5,2
CCOc1ccc2oc(C(=O)NNC(=O)c3csc(N4CCOCC4)n3)c(C)c2c1,-13,-17,7,-19,10,2
Cc1c(C(=O)Nc2ccc3c(c2)OCCO3)sc2nc(-c3ccccc3)cn12,7,68*,64*,46*,66*,10
COc1ccc(C(c2nnnn2C2CCCC2)N2CCc3ccccc3C2)cc1OC (stereo not given),22*,/,-9,/,/,22
COc1ccc(N2C(=O)CN(Cc3cc(OC)c(OC)c(OC)c3)C2=S)cc1,-1,-17,29,-14,47*,10
COc1ccc2nc(SCC(=O)NN)cc(C)c2c1,-4,20,-12,-25,49*,-1
CS(=O)(=O)c1ccc2nc(NC(=O)c3ccc(NS(=O)(=O)c4ccc(F)c(F)c4)cc3)sc2c1,5,-4,6,6,5,2
SMILES,GPR7 antag,OX1R antag-1,TAAR1 antag,CHO parental Ca,OX1R antag-2,TAAR1 agonist
Cc1ccc2cc(C3CC(c4cccs4)=NN3S(C)(=O)=O)c(Cl)nc2c1 (stereo not given),-5,-20,-11,-18,22,4
O=[N+]([O-])c1c(Nc2ccc(Br)cc2)ccc2nonc12,-7,-10,-12,-4,13,3
O=C(CN1C(=O)c2cccc([N+](=O)[O-])c2C1=O)N1CCc2ccccc2C1,/,/,-16,/,/,1
Cc1ccc(NC(=O)C(C)c2ccc([N+](=O)[O-])cc2)cc1Cl (stereo not given),40*,-28,44,-7,16,21
CC(Oc1cccc(Br)c1)C(=O)NNC(=O)CCNC(=O)c1ccccc1Cl (stereo not given),/,-25,10,-9,1,8
O=C(NCc1cccc(C(F)(F)F)c1)c1cc(-c2ccccc2)nn1CC1CC(c2cccnc2)=NO1 (stereo not given),/,-24,32,11,17,18
CC(NS(=O)(=O)c1ccc(Br)cc1F)[C@H](O)c1ccccc1 (stereo not given in full),/,/,10,/,/,1
COC(=O)c1cc2c(c3c4cc(F)ccc4n(S(=O)(=O)c4ccc(C)cc4)c13)C(=O)N(Cc1ccccc1OC)C2,/,/,-6,/,/,3
COc1ccc(N2C(=O)c3ccccc3NC(=O)C2C(=O)NCCc2ccccc2F)cc1 (stereo not given),/,/,-9,/,/,17
Cc1c(C(=O)O)cccc1-c1ccc(/C=N/Nc2ccc(Br)cc2)o1,1,6,59*,-2,22,23
Cc1cccc(C(=O)NCC(=O)N(C)Cc2nc3ccccc3c(=O)[nH]2)c1,/,4,7,-9,2,5
CC(=O)c1ccc(N2CCN(C(=S)Nc3cc(C)ccc3C)CC2)cc1,-4,-6,-2,-4,-2,7
CN(C)c1ccc2nsnc2c1[N+](=O)[O-],-5,-2,-26,-1,39*,3
O=C(c1cccs1)N1CCN(CCc2ccccc2)CC1,1,-70,0,-1,9,3
Cc1ccc(-n2nc(C(=O)O)c3ccccc3c2=O)cc1C,-16,-10,-30,-10,1,-1
C=CCN=C1NC(CCc2ccccc2)C(C(=O)OC)=C(C)N1Cc1cccc(C(F)(F)F)c1 (stereo not given),/,/,33,/,/,25
COC(=O)C1=C(C)N(C)C(=NCc2ccc(OC)cc2)NC1c1ccc(C(F)(F)F)cc1 (stereo not given),/,/,6,/,/,12
CC1CCC2(CC1)NC(=O)N(CC(=O)NC(=O)Nc1ccc3c(c1)OCCO3)C2=O (stereo not given),20*,-18,-7,-20,24,-1
CCOc1ccc(N(CC(=O)Nc2cccc(Cl)c2)S(=O)(=O)c2c(C)noc2C)cc1,-6,-5,18,40*,18,-2
CCOC(=O)CCCNc1ccc([N+](=O)[O-])cc1[N+](=O)[O-],-2,-6,-8,5,71*,0
